GalR3 antag: human GalR3 antagonism; HEK293 GalR3-CNG cAMP membrane potential fluorescence; galR3 body fused to GalR1 C-terminus; inhibition, % at 3 µM; 360,000 tested, 0.44% active; O60755;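 active means inhibition above the screen-wide average plus 3 SD, cut at about 13% in these data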;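 further: forskolin and galanin both at EC90 stimulate the cells; cAMP rise reported by CNG channel membrane potential dye signal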
Arr AP2 block: blocks beta-arrestin peptide binding to AP2 adaptin; FITC-arrestin peptide / GST-AP2 beads, flow cytometry; AP2 beta2 appendage carries R879A mutation; inhibition, % at 10 µM; 340,000 tested, 0.31% active;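 active means inhibition above a set limit, near 3 SD of compounds lacking own fluorescence, cut at about 54% in these data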
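Material – GST-tagged AP2 beta2-adaptin appendage (R879A) on 4 µm glutathione beads · Probe or stimulus – fluorescein-tagged arrestin peptide at 50 nM final · Timing – 12 min plus 1 h, RT · Detection – bead flow cytometry, FITC channel · Read-out basis – inhibition as reduced fluorescein signal on beads, percent · Medium – PBS plus Tween 20 (0.05%) and BSA (0.1%)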
GC-A act: GC-A (human) enzyme activation; P16066; HEK293 GC-A cells, cGMP TR-FRET, EC30 ANP; 0% at EC30 ANP, 100% saturating ANP; activation, % at 10 µM; 370,000 tested, 0.14% active; in the data active means activation above about 40%
Target sequence (P16066 whole entry, looked up): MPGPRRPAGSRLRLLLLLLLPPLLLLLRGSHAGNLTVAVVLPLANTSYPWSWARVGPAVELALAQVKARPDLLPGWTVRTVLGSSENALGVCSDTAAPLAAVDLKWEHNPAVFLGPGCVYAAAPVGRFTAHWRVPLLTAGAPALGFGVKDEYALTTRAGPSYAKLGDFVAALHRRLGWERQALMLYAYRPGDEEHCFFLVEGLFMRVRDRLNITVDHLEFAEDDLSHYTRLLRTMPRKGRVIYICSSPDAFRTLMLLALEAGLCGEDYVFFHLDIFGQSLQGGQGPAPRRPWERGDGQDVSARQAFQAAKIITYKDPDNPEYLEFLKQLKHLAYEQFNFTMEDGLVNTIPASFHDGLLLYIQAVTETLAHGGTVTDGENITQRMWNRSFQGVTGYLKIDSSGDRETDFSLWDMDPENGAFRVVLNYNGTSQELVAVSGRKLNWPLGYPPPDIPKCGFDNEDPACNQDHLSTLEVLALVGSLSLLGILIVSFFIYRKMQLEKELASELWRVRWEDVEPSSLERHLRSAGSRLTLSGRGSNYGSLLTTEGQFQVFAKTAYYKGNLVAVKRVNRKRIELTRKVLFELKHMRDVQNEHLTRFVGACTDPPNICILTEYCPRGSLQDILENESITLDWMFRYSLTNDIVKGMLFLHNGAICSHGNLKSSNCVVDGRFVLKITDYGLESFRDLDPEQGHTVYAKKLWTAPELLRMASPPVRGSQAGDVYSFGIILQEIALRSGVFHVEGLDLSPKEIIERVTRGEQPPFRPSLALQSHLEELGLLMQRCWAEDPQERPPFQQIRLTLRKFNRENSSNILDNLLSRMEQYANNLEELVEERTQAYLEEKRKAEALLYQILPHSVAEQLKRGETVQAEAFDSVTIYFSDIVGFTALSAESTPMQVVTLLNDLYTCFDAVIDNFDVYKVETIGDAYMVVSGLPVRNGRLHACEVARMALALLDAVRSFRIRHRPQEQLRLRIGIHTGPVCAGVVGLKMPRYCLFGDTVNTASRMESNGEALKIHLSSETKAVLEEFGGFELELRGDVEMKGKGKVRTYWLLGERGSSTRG
NPR2 activator: GC-B (human) receptor activation; 370,000 tested, 0.11% active; AID 1920062; activation, % at 10 µM; P20594; HEK293-GC-B cells, CNP EC30, cGMP TR-FRET; 0% at EC30 CNP, 100% saturating CNP;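 active means activation at 10 µM reaching about 35% in either raw or pattern-adjusted values, limit read from the data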
Each line names hits and unclear results; the compound was inactive in the other large screens. In the library only some 0.94% were active in any assay of this set; here they are far more common.

CC(C)c1ccc(C2NC(=S)NC3=C2C(=O)CCC3)cc1 (centres undefined)	GC-A act 50.2
Cc1ccc(CNc2nc(-c3cccnc3)nc3ccccc23)cc1	GC-A act 56, NPR2 activator 57
N#Cc1c(N)[nH]c2ccc(Sc3ccccc3)cc12	GC-A act 59.4, NPR2 activator 44.0
CCCCc1c(-c2ccccc2OC)ncn1Cc1cccc(OC)c1	none (no result: Arr AP2 block)
COc1cc(/C=N/NC(=S)NC(C)C)ccc1OCC(=O)Nc1c(C)cc(C)cc1C	NPR2 activator 43.9
C=CCN1C(=O)/C(=C/c2ccsc2)SC1=S	none
CC(=O)C1=C(C)N(Cc2ccc(F)cc2)C(=S)NC1c1cccc(F)c1 (centres undefined)	none (no result: Arr AP2 block)
COc1cc(-c2cc(NC=O)c3ncc(-c4ccccc4)n3c2)cc(OC)c1OC	NPR2 activator 35.1 (no result: Arr AP2 block)
COc1ccccc1-n1c(Cc2cccc3ccccc23)nnc1SCC(=O)O	none (no result: Arr AP2 block)
COc1ccc(C=NNC(=S)NN=Cc2ccc(OC)c(OC)c2)cc1OC	GalR3 antag 15.8
O=S1(=O)N[C@H](Cc2ccccc2)COc2cccc(N3CCCCC3)c21	none (no result: Arr AP2 block)
COCCn1c(-c2ccc(-c3ccccc3Cl)o2)nc2c1c(=O)[nH]c(=O)n2CC(C)C	NPR2 activator 36
N#Cc1ccc(Cn2ccc3ccc(-c4ccc5ccn(C(=O)C6CC6)c5c4)cc32)cc1	none (no result: GalR3 antag, Arr AP2 block)
CN(CCC(=O)c1ccccc1)CCC(=O)c1ccccc1	GC-A act 63
C[C@@H]1CN([C@@H](C)CO)C(=O)CCCn2cc(nn2)CO[C@H]1CN(C)S(C)(=O)=O	none (no result: Arr AP2 block)
OCC1OC(n2cnc3c(NCc4ccco4)ncnc32)C(O)C1O (centres undefined)	GalR3 antag 86
CCOC(=O)C1=C(COC(=O)c2cccs2)NC(=O)NC1C (centres undefined)	none
O=C1c2ccccc2C(=O)N1OS(=O)(=O)c1ccc(F)cc1	GC-A act 42
COc1ccccc1/C=C/C=N/Nc1cccc(C(=O)O)c1	GC-A act 54
O=C(NCc1c(F)cccc1F)C1CCCN(c2ncccn2)C1 (centres undefined)	none (no result: GalR3 antag, Arr AP2 block)
c1ccc(-c2cc3c(N4CCN(c5ncccn5)CC4)ncnc3s2)cc1	GC-A act 52
O=[N+]([O-])c1cccc(OCc2cn3cccnc3n2)c1	none
Cc1cc(C)c(S(=O)(=O)ON2C(=O)c3ccccc3C2=O)cc1C	NPR2 activator 36
CCC1CCCCN1S(=O)(=O)c1ccc(NC(=O)c2ccncc2)cc1 (centres undefined)	none
COc1cccc(Oc2cn[nH]c2-c2ccc(OC)cc2O)c1	none
Cc1cc(C)c(C(=O)N2CCCC(CNS(=O)(=O)c3cccs3)C2)o1 (centres undefined)	none
O=C(N/N=C/c1ccc(-c2ccc([N+](=O)[O-])cc2)o1)C(O)c1ccccc1 (centres undefined)	GC-A act 42, NPR2 activator 40
COc1ccc(-c2cc(NC(=O)Cc3c(C)[nH]c4ccccc34)ccc2Nc2cccnc2)cc1OC	none (no result: Arr AP2 block)
O=C(CC(=O)c1ccccc1)c1ccccc1	none
Cc1ccc(-n2sc3ccccc3c2=O)cc1S(=O)(=O)N1CCCCC1	Arr AP2 block 90.3
COc1cccc(C(=O)N[C@H](C(=O)N2CCC[C@H]2C(=O)NCCc2ccccc2Cl)C2CCCCC2)c1	none (no result: Arr AP2 block)
CCOC(=O)c1cnc2ccc(C(=O)OC)cc2c1NCCc1ccc(OC)c(OC)c1	NPR2 activator 36
O=C(CCl)Nc1ccccc1Sc1ccc(Cl)cc1	GC-A act 45
Cc1[nH]c2ccccc2c1CC(=O)Nc1ccc(Nc2ccncc2)cc1	none (no result: Arr AP2 block)
Clc1ccc(CSc2nnc(Cn3cnc4ccccc43)o2)cc1	GalR3 antag 33.0
Cc1ccc(S(=O)(=O)ON2C(=O)c3ccccc3C2=O)c(C)c1	GC-A act 41, NPR2 activator 46
O=C1C=CC2(O[C@H](c3ccccc3)[C@@H](c3ccccc3)O2)[C@H](Sc2ccccc2O)C1	GalR3 antag 16
COc1ccc(Br)cc1/C=N/Nc1cccc(C(=O)O)c1	none
CCNC(=S)N/N=C/c1ccc(OCC(=O)Nc2ccc(OC)cc2)c(OC)c1	NPR2 activator 55.1
Cc1nn(C)c(C)c1NC(=O)COc1ccc(Cl)cc1Br	GalR3 antag 53
Cc1cc(OCc2nnc(SCC(=O)OC3CCCCC3)o2)ccc1Cl	GC-A act 66.2
N#CCCn1cc(/C=N/NC(N)=S)c(-c2ccccc2)n1	none
CCCCn1c(=O)[nH]c(=O)c2c1nc(-c1ccc(-c3ccccc3Br)o1)n2CCOC	none
CCc1nc2sc(C(C)=O)c(N)c2c2c1CCCC2	none
Nc1[nH]c(C(=O)c2ccc(Br)cc2)c(-c2ccncc2)c1C(=O)NCCc1c[nH]c2ccccc12	none (no result: Arr AP2 block)
COc1cc2c(cc1OC)CSC1C(=O)N(C)C(SC2)C(=O)N1C	none (no result: GalR3 antag, Arr AP2 block)
Cc1ccc(-c2nc3cnccn3c2Nc2ccccc2)o1	NPR2 activator 32
COc1cc(-c2cc(NC=O)c3ncc(-c4ccc(C(C)=O)cc4)n3c2)cc(OC)c1OC	NPR2 activator 35.0 (no result: Arr AP2 block)
O=S(=O)(c1ccc(F)cc1)N1CCCc2nc(-c3ccccc3)ccc21	none (no result: Arr AP2 block)
Cc1cc(Cl)ccc1OCC(=O)Nc1ccncc1	GalR3 antag 55
COc1cc(F)ccc1Oc1cccc2c1S(=O)(=O)N(C1CC1)C[C@@H](COCc1ccccc1)O2	none (no result: Arr AP2 block)
CNC(=O)c1sc(-c2ccc(Cl)cc2)nc1C	GC-A act 46.5
CCC1CCCCN1S(=O)(=O)c1ccc(NC(=O)c2nc(S(C)(=O)=O)ncc2Cl)cc1 (centres undefined)	GC-A act 42.4
Cc1ccc(S(=O)(=O)N2CCN(CCc3ccccc3)CC2)c(C)c1	none
Cc1cc(C)cc(NC(=O)NC2CCN(S(=O)(=O)c3ccc(F)cc3)CC2)c1	none (no result: GalR3 antag, Arr AP2 block)
c1ccc2[nH]c(SCc3cn4cccnc4n3)nc2c1	none
Cc1ccc(Nc2c(-c3ccccc3)nc3cnccn23)cc1	GC-A act 48.7
CCOC(=O)c1cnc2c(C)cccc2c1NCCc1ccc(OC)c(OC)c1	none
O=C(N[C@H](C(=O)N1CCC[C@H]1C(=O)NCCc1ccccc1Cl)c1ccccc1)c1ccc(Cl)cc1Cl	none (no result: Arr AP2 block)
CCS(=O)(=O)c1ncc(Cl)c(C(=O)Nc2ccc(S(=O)(=O)N3CCCC(C)C3)cc2)n1 (centres undefined)	GC-A act 43.5, NPR2 activator 41.4
CC(=O)N1CCN(c2ccc(N3CCN(Cc4ccccc4)[C@H](C)C3)c(C)c2)[C@@H](C)C1	none (no result: Arr AP2 block)
NC(=O)CCCn1c(C(=O)c2cc(Cl)c(N)c(Cl)c2)c2ccc(C(F)(F)F)cc2[n+]1[O-]	NPR2 activator 84
